Source: ChEMBL document CHEMBL1142721, “Nanomolar inhibitors of CNS epinephrine biosynthesis: (R)-(+)-3-fluoromethyl-7-(N-substituted aminosulfonyl)-1,2,3,4-tetrahydroisoquinolines as potent and highly selective inhibitors of phenylethanolamine N-methyltransferase1” (J Med Chem, 2005)

Target: T1, Alpha-2A adrenergic receptor (Rattus norvegicus, UniProt P22909)
T1 sequence (P22909 whole entry): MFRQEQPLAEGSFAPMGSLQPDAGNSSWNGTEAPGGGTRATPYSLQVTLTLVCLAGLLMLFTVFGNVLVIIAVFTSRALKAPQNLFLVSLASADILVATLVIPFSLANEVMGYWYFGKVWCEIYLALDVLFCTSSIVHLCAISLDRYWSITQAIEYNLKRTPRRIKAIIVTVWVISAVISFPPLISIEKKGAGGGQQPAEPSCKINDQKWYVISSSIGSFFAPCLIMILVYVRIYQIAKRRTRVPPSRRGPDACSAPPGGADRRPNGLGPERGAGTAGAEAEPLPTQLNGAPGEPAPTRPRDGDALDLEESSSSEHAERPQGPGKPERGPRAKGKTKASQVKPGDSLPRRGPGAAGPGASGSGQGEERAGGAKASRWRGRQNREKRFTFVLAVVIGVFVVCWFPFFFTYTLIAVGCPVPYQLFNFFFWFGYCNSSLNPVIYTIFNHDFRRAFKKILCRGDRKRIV
Test: In vitro binding affinity against rat Alpha-2 adrenergic receptor using [3H]clonidine
Summary of the method: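 Rat cortex membranes (male Sprague-Dawley) washed by three 50 000 × g spins in ice-cold 50 mM Tris/HCl pH 7.7. Incubated with [3H]clonidine at 2.0 nM final, 25 °C, 30 min. Bound ligand recovered on GF/B filters and counted. Nonspecific binding set with 2 µM phentolamine. Quadruplicate, 5 concentrations over a 16-fold range. IC50 from log-probit analysis, converted by Ki = IC50/(1 + [clonidine]/KD).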

Structure (SMILES)	Ki
O=S(=O)(NCCC(F)(F)F)c1ccc2c(c1)CNC(CF)C2 (configuration not stated)	660 µM
CCCNS(=O)(=O)c1ccc2c(c1)CNC(CF)C2 (racemic)	610 µM
COCCCNS(=O)(=O)c1ccc2c(c1)CNC(CF)C2 (racemic)	750 µM
O=S(=O)(NCC(F)(F)F)c1ccc2c(c1)CNC(CF)C2 (racemic)	1200 µM
COCCCNS(=O)(=O)c1ccc2c(c1)CN[C@@H](CF)C2	680 µM
O=S(=O)(NCCC(F)(F)F)c1ccc2c(c1)CN[C@@H](CF)C2	670 µM
O=S(=O)(NCC(F)(F)F)c1ccc2c(c1)CN[C@@H](CF)C2	1000 µM
O=S(=O)(c1ccc2c(c1)CNC(CF)C2)N1CCSCC1 (racemic)	190 µM
O=S(=O)(c1ccc2c(c1)CN[C@@H](CF)C2)N1CCSCC1	200 µM

Results, then the molecule that gave them:

Ki	Structure (SMILES)
700 µM	NS(=O)(=O)c1ccc2c(c1)CN[C@@H](CF)C2
570 µM	CCCNS(=O)(=O)c1ccc2c(c1)CN[C@@H](CF)C2
140 µM	O=S(=O)(Nc1ccc(Cl)cc1)c1ccc2c(c1)CN[C@@H](CF)C2
550 µM	CCNS(=O)(=O)c1ccc2c(c1)CN[C@@H](CF)C2
150 µM	O=S(=O)(Nc1ccc(Cl)cc1)c1ccc2c(c1)CN[C@H](CF)C2
550 µM	CCNS(=O)(=O)c1ccc2c(c1)CNC(CF)C2 (racemic)
680 µM	NS(=O)(=O)c1ccc2c(c1)CNC(CF)C2 (racemic)
140 µM	O=S(=O)(Nc1ccc(Cl)cc1)c1ccc2c(c1)CNC(CF)C2 (racemic)
